Results from ChEMBL document CHEMBL1127351, “Technetium-99m N,N'-bis(2-mercapto-2-methylpropyl)-2-aminobenzylamine: technetium-99m complexes of a novel bis(aminoethanethiol) ligand” (J Med Chem, 1994).
One block for each substance: values may come before it.

Key:
Rattus norvegicus [1] = species: Rattus norvegicus; assay: Biodistribution of compound was tested in rat blood at 2 min; assay type: ADME, organism-based; conditions: in vivo
Summary of the method: (§1)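 Male Sprague-Dawley rats (200–300 g) under ether anesthesia got an iv injection of 0.2 mL saline containing the 99mTc complex (2–5 μCi). At set times, blood was drawn by cardiac puncture and rats were killed by cardiectomy. Organs were excised, weighed and gamma-counted. % dose/organ was taken against diluted injected-dose standards. Values are the mean of three rats ± SEM.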

Rattus norvegicus [2] = species: Rattus norvegicus; assay: Biodistribution of compound was tested in rat blood at 15 min; assay type: ADME, organism-based; conditions: in vivo, 0.25 h; summary of the method: as §1
Rattus norvegicus [3] = species: Rattus norvegicus; assay: Biodistribution of compound was tested in rat blood at 60 min; assay type: ADME, organism-based; conditions: in vivo, 1 h; summary of the method: as §1
Rattus norvegicus [4] = species: Rattus norvegicus; assay: Biodistribution of compound was tested in rat kidney at 15 min; assay type: ADME, organism-based; conditions: in vivo, 0.25 h; summary of the method: as §1
Rattus norvegicus [5] = species: Rattus norvegicus; assay: Biodistribution of compound was tested in rat kidney at 2 min; assay type: ADME, organism-based; conditions: in vivo; summary of the method: as §1
Rattus norvegicus [6] = species: Rattus norvegicus; assay: Biodistribution of compound was tested in rat kidney at 60 min; assay type: ADME, organism-based; conditions: in vivo, 1 h; summary of the method: as §1
Rattus norvegicus [7] = species: Rattus norvegicus; assay: Biodistribution of compound was tested in rat liver at 15 min; assay type: ADME, organism-based; conditions: in vivo, 0.25 h; summary of the method: as §1
Rattus norvegicus [8] = species: Rattus norvegicus; assay: Biodistribution of compound was tested in rat liver at 2 min; assay type: ADME, organism-based; conditions: in vivo; summary of the method: as §1
Rattus norvegicus [9] = species: Rattus norvegicus; assay: Biodistribution of compound was tested in rat liver at 60 min; assay type: ADME, organism-based; conditions: in vivo, 1 h; summary of the method: as §1
Rattus norvegicus [10] = species: Rattus norvegicus; assay: Biodistribution of compound was tested in rat lung at 15 min; assay type: ADME, organism-based; conditions: in vivo, 0.25 h; summary of the method: as §1
Rattus norvegicus [11] = species: Rattus norvegicus; assay: Biodistribution of compound was tested in rat lung at 2 min; assay type: ADME, organism-based; conditions: in vivo; summary of the method: as §1
Rattus norvegicus [12] = species: Rattus norvegicus; assay: Biodistribution of compound was tested in rat lung at 60 min; assay type: ADME, organism-based; conditions: in vivo, 1 h; summary of the method: as §1
Rattus norvegicus [13] = species: Rattus norvegicus; assay: Biodistribution of compound was tested in rat muscle at 15 min; assay type: ADME, organism-based, Muscle tissue; conditions: in vivo, 0.25 h; summary of the method: as §1
Rattus norvegicus [14] = species: Rattus norvegicus; assay: Biodistribution of compound was tested in rat muscle at 2 min; assay type: ADME, organism-based, Muscle tissue; conditions: in vivo; summary of the method: as §1
Rattus norvegicus [15] = species: Rattus norvegicus; assay: Biodistribution of compound was tested in rat muscle at 60 min; assay type: ADME, organism-based, Muscle tissue; conditions: in vivo, 1 h; summary of the method: as §1
Rattus norvegicus [16] = species: Rattus norvegicus; assay: Biodistribution of compound was tested in rat skin at 15 min; assay type: ADME, organism-based, Zone of skin; conditions: in vivo, 0.25 h; summary of the method: as §1
Rattus norvegicus [17] = species: Rattus norvegicus; assay: Biodistribution of compound was tested in rat skin at 2 min; assay type: ADME, organism-based, Zone of skin; conditions: in vivo; summary of the method: as §1
Rattus norvegicus [18] = species: Rattus norvegicus; assay: Biodistribution of compound was tested in rat skin at 60 min; assay type: ADME, organism-based, Zone of skin; conditions: in vivo, 1 h; summary of the method: as §1
Rattus norvegicus [19] = species: Rattus norvegicus; assay: Biodistribution of compound was tested in rat spleen at 2 min; assay type: ADME, organism-based; conditions: in vivo; summary of the method: as §1
Rattus norvegicus [20] = species: Rattus norvegicus; assay: Biodistribution of compound was tested in rat brain at 15 min; assay type: ADME, organism-based; conditions: in vivo, 0.25 h; summary of the method: as §1
Rattus norvegicus [21] = species: Rattus norvegicus; assay: Biodistribution of compound was tested in rat brain at 2 min; assay type: ADME, organism-based; conditions: in vivo; summary of the method: as §1
Rattus norvegicus [22] = species: Rattus norvegicus; assay: Biodistribution of compound was tested in rat brain at 60 min; assay type: ADME, organism-based; conditions: in vivo, 1 h; summary of the method: as §1
Rattus norvegicus [23] = species: Rattus norvegicus; assay: Biodistribution of compound was tested in rat heart at 15 min; assay type: ADME, organism-based; conditions: in vivo, 0.25 h; summary of the method: as §1
Rattus norvegicus [24] = species: Rattus norvegicus; assay: Biodistribution of compound was tested in rat heart at 2 min; assay type: ADME, organism-based; conditions: in vivo; summary of the method: as §1
Rattus norvegicus [25] = species: Rattus norvegicus; assay: Biodistribution of compound was tested in rat spleen at 60 min; assay type: ADME, organism-based; conditions: in vivo, 1 h; summary of the method: as §1
Rattus norvegicus [26] = species: Rattus norvegicus; assay: Biodistribution of compound was tested in rat heart at 60 min; assay type: ADME, organism-based; conditions: in vivo, 1 h; summary of the method: as §1
Rattus norvegicus [27] = species: Rattus norvegicus; assay: Biodistribution of compound was tested in rat spleen at 15 min; assay type: ADME, organism-based; conditions: in vivo, 0.25 h; summary of the method: as §1
Rattus norvegicus [28] = species: Rattus norvegicus; assay: Biodistribution of compound was tested in rat blood at 30 min; assay type: ADME, organism-based; conditions: in vivo, 0.5 h; summary of the method: as §1
Rattus norvegicus [29] = species: Rattus norvegicus; assay: Biodistribution of compound was tested in rat kidney at 30 min; assay type: ADME, organism-based; conditions: in vivo, 0.5 h; summary of the method: as §1
Rattus norvegicus [30] = species: Rattus norvegicus; assay: Biodistribution of compound was tested in rat lung at 30 min; assay type: ADME, organism-based; conditions: in vivo, 0.5 h; summary of the method: as §1
Rattus norvegicus [31] = species: Rattus norvegicus; assay: Biodistribution of compound was tested in rat muscle at 30 min; assay type: ADME, organism-based, Muscle tissue; conditions: in vivo, 0.5 h; summary of the method: as §1
Rattus norvegicus [32] = species: Rattus norvegicus; assay: Biodistribution of compound was tested in rat skin at 30 min; assay type: ADME, organism-based, Zone of skin; conditions: in vivo, 0.5 h; summary of the method: as §1
Rattus norvegicus [33] = species: Rattus norvegicus; assay: Biodistribution of compound was tested in rat spleen at 30 min; assay type: ADME, organism-based; conditions: in vivo, 0.5 h; summary of the method: as §1
Rattus norvegicus [34] = species: Rattus norvegicus; assay: Biodistribution of compound was tested in rat heart at 30 min; assay type: ADME, organism-based; conditions: in vivo, 0.5 h; summary of the method: as §1
Rattus norvegicus [35] = species: Rattus norvegicus; assay: Biodistribution of compound was tested in rat brain at 30 min; assay type: ADME, organism-based; conditions: in vivo, 0.5 h; summary of the method: as §1
Rattus norvegicus [36] = species: Rattus norvegicus; assay: Biodistribution of compound was tested in rat liver at 30 min; assay type: ADME, organism-based; conditions: in vivo, 0.5 h; summary of the method: as §1

Dose/organ (Rattus norvegicus [1]): 4.37%
Dose/organ (Rattus norvegicus [2]): 2%
Dose/organ (Rattus norvegicus [3]): 1.27%
Dose/organ (Rattus norvegicus [4]): 1.54%
Dose/organ (Rattus norvegicus [5]): 3.58%
Dose/organ (Rattus norvegicus [6]): 0.93%
Dose/organ (Rattus norvegicus [7]): 26.5%
Dose/organ (Rattus norvegicus [8]): 23.58%
Dose/organ (Rattus norvegicus [9]): 20.75%
Dose/organ (Rattus norvegicus [10]): 0.91%
Dose/organ (Rattus norvegicus [11]): 1.79%
Dose/organ (Rattus norvegicus [12]): 0.5%
Dose/organ (Rattus norvegicus [13]): 16.5%
Dose/organ (Rattus norvegicus [14]): 20.77%
Dose/organ (Rattus norvegicus [15]): 20.08%
Dose/organ (Rattus norvegicus [16]): 10.45%
Dose/organ (Rattus norvegicus [17]): 13.48%
Dose/organ (Rattus norvegicus [18]): 16.5%
Dose/organ (Rattus norvegicus [19]): 0.64%
Dose/organ (Rattus norvegicus [20]): 0.72%
Dose/organ (Rattus norvegicus [21]): 1.54%
Dose/organ (Rattus norvegicus [22]): 0.21%
Dose/organ (Rattus norvegicus [23]): 0.53%
Dose/organ (Rattus norvegicus [24]): 1.28%
Dose/organ (Rattus norvegicus [25]): 0.68%
Dose/organ (Rattus norvegicus [26]): 0.28%
Dose/organ (Rattus norvegicus [27]): 0.72%
Substance: technicium complex

Dose/organ (Rattus norvegicus [1]): 8.12%
Dose/organ (Rattus norvegicus [28]): 3.22%
Dose/organ (Rattus norvegicus [5]): 3.3%
Dose/organ (Rattus norvegicus [29]): 1.33%
Dose/organ (Rattus norvegicus [8]): 22.76%
Dose/organ (Rattus norvegicus [11]): 4.47%
Dose/organ (Rattus norvegicus [30]): 1.98%
Dose/organ (Rattus norvegicus [14]): 10.24%
Dose/organ (Rattus norvegicus [31]): 13.52%
Dose/organ (Rattus norvegicus [17]): 3.94%
Dose/organ (Rattus norvegicus [32]): 11.94%
Dose/organ (Rattus norvegicus [19]): 0.68%
Dose/organ (Rattus norvegicus [33]): 0.3%
Dose/organ (Rattus norvegicus [34]): 0.24%
Dose/organ (Rattus norvegicus [21]): 1.07%
Dose/organ (Rattus norvegicus [35]): 0.28%
Dose/organ (Rattus norvegicus [24]): 1.15%
Dose/organ (Rattus norvegicus [36]): 22.65%
Substance: tecnicium complex
